According to ChEMBL document CHEMBL2016475, “Discovery of small molecule HIV-1 integrase dimerization inhibitors” (Bioorg Med Chem Lett, 2012):
Calls of active or inactive are those of the source. The rule behind the calls is not given here.

These compounds were tested against Human immunodeficiency virus type 1 integrase (Human immunodeficiency virus 1) (UniProt Q7ZJM1) (assay: Inhibition of GST-tagged HIV1 integrase and C-terminal His6-tagged HIV1 integrase dimerization at 100 uM after 3 hrs by AlphaScreen-based dimerization assay).
Procedure, shortened: (§1)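 AlphaScreen proximity assay. GST-tagged HIV-1 IN is mixed with His6-tagged IN and incubated so monomers exchange between pre-existing dimers, giving a steady-state mix of homo- and GST/His6 heterodimers. Photon counts are normalized to DMSO and blank controls and expressed as normalized signal (%). Dose–response curves give the IC50, and single-concentration tests give percent inhibition.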

Chain of Human immunodeficiency virus type 1 integrase (Human immunodeficiency virus 1) (Q7ZJM1 as listed by the source): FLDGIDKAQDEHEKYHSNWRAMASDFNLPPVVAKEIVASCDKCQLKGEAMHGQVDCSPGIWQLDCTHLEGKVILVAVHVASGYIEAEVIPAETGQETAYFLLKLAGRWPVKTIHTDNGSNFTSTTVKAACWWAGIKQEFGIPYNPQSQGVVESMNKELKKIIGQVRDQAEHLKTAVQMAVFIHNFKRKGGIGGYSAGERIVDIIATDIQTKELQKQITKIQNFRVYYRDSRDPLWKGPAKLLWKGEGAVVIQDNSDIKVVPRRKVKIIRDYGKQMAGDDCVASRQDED

Row | Compound | inhibition
1 | COc1cccc2[nH]c(C(=O)NCCC(=O)Nc3nc4ccccc4s3)cc12 | inactive
2 | COc1ccc(CNC(=O)C/C(C)=N/NC(=O)c2cc3ccccc3cc2O)cc1 | 50%
3 | COc1cccc2[nH]c(C(=O)NCCCC(=O)Nc3ccc4c(c3)OCCO4)cc12 | 50%
4 | O=C(NCCNC(=O)c1cc2ccccc2o1)c1nc2ccccc2c(=O)[nH]1 | inactive
5 | O=C(NCCNC(=O)c1cc2ccccc2cc1O)c1cc2ccccc2cc1O | inactive
6 | CCn1c2ccccc2c2cc(NC(=O)/C=C(\C)NNC(=O)Cc3cccc4ccccc34)ccc21 | inactive
7 | O=C(N/N=C/c1ccc(Sc2ccccn2)o1)c1cc2ccccc2cc1O | 30%
8 | COc1ccc(CCNC(=O)C/C(C)=N/NC(=O)c2cc3ccccc3cc2O)cc1OC | 83%
9 | COc1ccc(/C=C/C(=O)Nc2ncc(Cc3cccc(C)c3)s2)cc1 | inactive
10 | O=C(N/N=C/c1ccc(-c2ccc(Cl)cc2Cl)o1)c1cc2ccccc2cc1O | 49%
11 | COc1ccc(OC)c2[nH]c(C(=O)NCCC(=O)NCCc3c[nH]c4ccccc34)cc12 | 73%
12 | COc1ccc(C(=O)N/N=C(\C)CC(=O)NCc2ccccc2)cc1OC | inactive
13 | C/C(CC(=O)Nc1ccc(OCc2ccccc2)cc1)=N\NC(=O)c1cc2ccccc2cc1O | 54%
14 | COc1cccc(-c2nc(C)c(C(=O)Nc3cc(C)ccc3O)s2)c1 | 32%
15 | CCc1ccc(O)c(NC(=S)NC(=O)COc2cc(C)c(Cl)c(C)c2)c1 | 23%
16 | Cc1ccc(C2(O)CCN(CCNC(=O)Cc3cccc(C)c3)CC2)cc1 | inactive
17 | Cc1ccc(C(=O)CCC(=O)Nc2nc3c(s2)CCc2c-3cnn2C)cc1C | 13%

Results, then the compound that gave them:

Row | inhibition | Compound
18 | 58% | COc1ccc(OC)c2[nH]c(C(=O)NCCCC(=O)Nc3ccc4c(c3)OCCO4)cc12
19 | inactive | C[C@H](Oc1ccc2c(c1)CCC2)C(=O)NNC(=O)Nc1cccc([N+](=O)[O-])c1
20 | 49% | O=C(CNc1ccc2ccccc2c1)N/N=C/c1ccc(-c2ccc(Cl)cc2)o1
21 | inactive | O=C(Nc1cccc(-c2cnc3ccccc3n2)c1)c1cc2ccccc2cc1O
22 | 14% | CC(CCc1ccccc1)NC(=O)c1ccc(NC(=O)C2COc3ccccc3O2)cc1 (stereo not drawn)
23 | inactive | O=C(NCCNC(=O)c1nc2ccccc2c(=O)[nH]1)c1ccc2ccccc2n1
24 | inactive | Cc1cc(C)cc(OCC(=O)NNC(=O)c2ccc3ccccc3c2O)c1
25 | inactive | C/C(CC(=O)Nc1ccc(Cl)c(Cl)c1)=N\NC(=O)c1cc2ccccc2cc1O

These compounds were tested against T1, Human immunodeficiency virus type 1 integrase (Human immunodeficiency virus 1, UniProt Q7ZJM1) (assay: Inhibition of HIV1 integrase using oligodeoxynucleotide as substrate after 1 hr by ELISA).
T1 sequence (Q7ZJM1 whole entry): as the sequence (Q7ZJM1 as listed by the source) above

Row | IC50 [µM] | Compound
26 | 79 | COc1ccc(CCNC(=O)C/C(C)=N/NC(=O)c2cc3ccccc3cc2O)cc1OC

Each compound was assayed against T1, Human immunodeficiency virus type 1 integrase (assay: Inhibition of GST-tagged HIV1 integrase and C-terminal His6-tagged HIV1 integrase dimerization after 3 hrs by AlphaScreen-based dimerization assay).
Procedure, shortened: as §1

Row | IC50 [µM] | Compound
27 | 128 | COc1ccc(CNC(=O)C/C(C)=N/NC(=O)c2cc3ccccc3cc2O)cc1
28 | 38.4 | COc1ccc(CCNC(=O)C/C(C)=N/NC(=O)c2cc3ccccc3cc2O)cc1OC
